Where “and” joins values, the source holds several entries; their conditions need not be identical. Equal entries are not always repeated. Some results are limits rather than exact numbers.

System in the first data set: not listed separately
The data set is described as follows: (§1) Neurotoxic dose (TD50) from horizontal screen in mice. It counts as toxicity, organism-based. The settings on record: mouse, in vivo. In a few lines: (§2)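 Male CF-1 mice, ip dosing in 30% PEG 400 unless otherwise noted. Trained mice are placed on a 13 × 13 cm no. 4 mesh wire screen on a vertical rod, which is rotated 180°. Impairment is scored as failure to climb to the top within 1 min. TD50 comes from a dose-response at the time of peak anticonvulsant activity, with 3–4 doses and 12 mice/dose. Some entries used the rotorod instead.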
Regarding `CON(C)C(NC(C)=O)C(=O)NCc1ccccc1` (stereo unspecified), the TD50 (as a rule, the dose at which the toxic effect under study appears in half of the subjects) came out at 50.5 mg/kg.
The molecule `CONC(NC(C)=O)C(=O)NCc1ccccc1` (stereo unspecified) registered a TD50 of 46 mg/kg.
In turn, `CCOC(NC(C)=O)C(=O)NCc1ccccc1` (stereo unspecified) had a TD50 of over 112 mg/kg.
Same read-out and setting: the value for `CC(=O)NC(C(=O)NCc1ccccc1)c1ccco1` (stereo unspecified) was 40 mg/kg.

The species entered for another data set is Mus musculus. The data set is described as §1. As to conditions: in vivo. It counts as toxicity, organism-based. An outline of the steps: as §2
Turning to `COC(NC(C)=O)C(=O)NCc1ccccc1` (stereo unspecified), the TD50 is > 100 mg/kg and < 300 mg/kg.

The next data set relates to Mus musculus. The data set is described as follows: Concentration required to prevent seizures upon intraperitoneal administration in mice in MES (maximal electroshock seizure) test. It counts as functional.
Settings: not given
An outline of the steps: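 Male CF-1 mice dosed ip with compound in 30% PEG 400 (one compound in acacia). Pilot groups of 4 mice per dose tested at 0.5, 1 and 4 h for protection against maximal electroshock seizures.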
(Protection in the maximal electroshock model is a classic sign of anticonvulsant action.)
As for `CC(=O)NC(NC(C)=O)C(=O)NCc1ccccc1`, the ED50 (commonly the midpoint of the dose-response relation) is <300 mg/kg and >100 mg/kg.

The data set is the same for the next values; noted with them: Mus musculus, ip; read-out: ED50.
On to `CC(=O)NC(C(=O)NCc1ccccc1)N(C)C` (stereo unspecified), for which the ED50 is 45.3 mg/kg.
Regarding `CC(=O)NC(NO)C(=O)NCc1ccccc1` (stereo unspecified), the 50% effective dose (ED50) came out at 100 mg/kg.
Regarding `CC(=O)NC(C(=O)NCc1ccccc1)N(C)O` (stereo unspecified), the ED50 turned out to be 30 mg/kg.
On to `CC(=O)NC(C(=O)NCc1ccccc1)[N+](C)(C)C.F[B-](F)(F)F` (stereo unspecified), for which the ED50 is over 100 mg/kg.
For `CC(=O)NC(N)C(=O)NCc1ccccc1` (stereo unspecified), the median effective dose (ED50) is 65.1 mg/kg.
Turning to `CC(=O)NC(NC(=O)C(F)(F)F)C(=O)NCc1ccccc1` (stereo unspecified), the 50% effective dose (ED50) is over 300 mg/kg.
Regarding `CSC(NC(C)=O)C(=O)NCc1ccccc1` (stereo unspecified), the 50% effective dose (ED50) is over 100 mg/kg.
Regarding `CON(C)C(NC(C)=O)C(=O)NCc1ccccc1` (stereo unspecified), the ED50 came out at 6.7 mg/kg.
Turning to `CONC(NC(C)=O)C(=O)NCc1ccccc1` (stereo unspecified), the median effective dose (ED50) came out at 6.2 mg/kg.
With `CC[S+]([O-])C(NC(C)=O)C(=O)NCc1ccccc1` (stereo unspecified), the ED50 was over 100 mg/kg.
On to `CC(=O)NC(C(=O)NCc1ccccc1)N1CCCO1` (stereo unspecified), for which the median effective dose (ED50) is 31.4 mg/kg.
For `CC(=O)NC(Sc1ccccc1)C(=O)NCc1ccccc1` (stereo unspecified), the ED50 was over 300 mg/kg.
On to `CC(=O)NC(O)C(=O)NCc1ccccc1` (stereo unspecified), for which the median effective dose (ED50) was determined as 80.1 mg/kg.
`CCS(=O)(=O)C(NC(C)=O)C(=O)NCc1ccccc1` (stereo unspecified): the ED50 is over 100 mg/kg.
As to `CC(=O)NC(NNC(=O)OCc1ccccc1)C(=O)NCc1ccccc1` (stereo unspecified), the median effective dose (ED50) came out at 55.6 mg/kg.
For `CC(=O)NC(Nc1ccccc1)C(=O)NCc1ccccc1` (stereo unspecified), the ED50 is over 300 mg/kg.
In the case of `CC(=O)NC(NNc1ccccc1)C(=O)NCc1ccccc1` (stereo unspecified), the ED50 is 100 mg/kg.
Regarding `CCOC(NC(C)=O)C(=O)NCc1ccccc1` (stereo unspecified), the ED50 was 62 mg/kg.
Consider `CC(=O)NC(Nc1cc[nH]n1)C(=O)NCc1ccccc1` (stereo unspecified), for which the median effective dose (ED50) came to 100 mg/kg.
On to `CC(=O)NC(Oc1ccccc1)C(=O)NCc1ccccc1` (stereo unspecified), for which the ED50 was over 100 mg/kg.

Source of the values: ChEMBL document CHEMBL1125809, “Preparation and anticonvulsant activity of a series of functionalized alpha-heteroatom-substituted amino acids” (J Med Chem, 1991).
